Here are results for 22 molecules from ChEMBL document CHEMBL1140966, “Syntheses and evaluation of 3-(3-bromo phenyl)-5-phenyl-1-(thiazolo [4,5-b] quinoxaline-2-yl)-2-pyrazoline derivatives” (Eur J Med Chem, 2008).

One data set relates to Entamoeba histolytica. The experiment in a line: Antiamoebic activity against Entamoeba histolytica HMI:IMSS after 72 hrs by microdilution method. The class given is functional, organism-based. The method, boiled down:
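E. histolytica HMI:IMSS trophozoites grown in TYIS-33 medium. Compounds dissolved in DMSO, made up to 1 mg/ml with medium, then twofold serial dilutions in 96-well plates. 1.7 × 10⁴ viable organisms/well; plates gassed with nitrogen for 10 min, 37 °C for 72 h. Cells methanol-fixed and eosin-stained, dye released with 0.1 N NaOH, OD read at 490 nm. IC50 taken from linear regression of % inhibition vs log dose.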
(Broth dilution looks for growth in wells or tubes with falling amounts of substance.)

Data set [1] in a line: Cytotoxicity against human kidney epithelial cells after 44 hrs by MTT assay. It is filed as cell-based. The following applies: Epithelial cell. The procedure, abridged:
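Transformed human kidney epithelial (Graham) cells kept at 37 °C in 5% CO2. Trypsinized cells adjusted to 0.5 million cells/mL and plated with compound. After 44 h, 2 mM MTT added for a further 4 h, then DMSO added to dissolve formazan. Absorbance read at 540 nm with 690 nm reference; % viability calculated against controls.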
(Tetrazolium assays rely on reduction of a dye to a coloured formazan, in cell work by metabolically active cells.)

Data set [2] can be described thus: Safety index, ratio of IC50 for human kidney epithelial cells to IC50 for Entamoeba histolytica HMI:IMSS. The class given is toxicity, cell-based, Epithelial cell. As to conditions: read-out: Ratio IC50. The procedure, abridged:
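Ratio computed as toxicity IC50 in human kidney epithelial cells (concentration killing 50% of cells, MTT) over protozoal IC50 against E. histolytica (concentration killing 50% of amoebae).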

SMILES strings stand for the structures.

On to `CC(C)c1ccccc1/C=C/C(=O)c1cccc(Br)c1`, for which, in the data set with Entamoeba histolytica, the half-inhibitory concentration (IC50) was 1.92 µM.

As for `Cc1ccc(/C=C/C(=O)c2cccc(Br)c2)cc1`, half-maximal inhibition in the data set on Entamoeba histolytica (IC50) required 2.49 µM.

In turn, `NC(=S)N1N=C(c2cccc(Br)c2)CC1c1c[nH]c2ccccc12` (centres undefined) yielded an IC50 in the data set with Entamoeba histolytica of 2.28 µM.

In the data set on Entamoeba histolytica, `CC(C)c1ccccc1C1CC(c2cccc(Br)c2)=NN1C(N)=S` (centres undefined) gave an IC50 of 2.34 µM.

With `Cc1cc(C)c(C2CC(c3cccc(Br)c3)=NN2C(N)=S)c(C)c1` (centres undefined), the IC50 with Entamoeba histolytica came to 1.71 µM.

Turning to `Cc1cc(C)c(C2CC(c3cccc(Br)c3)=NN2c2nc3nc4ccccc4nc3s2)c(C)c1` (centres undefined), the results for the IC50 (in the data set on Entamoeba histolytica; in data set [1]) were 1.29 µM and above 60 µM, respectively. Besides, the selectivity ratio in data set [2] is above 46.5.

`Cc1ccc(C2CC(c3cccc(Br)c3)=NN2C(N)=S)cc1` (centres undefined): the IC50 in the data set with Entamoeba histolytica turned out to be 4.38 µM.

As to `Clc1ccccc1C1CC(c2cccc(Br)c2)=NN1c1nc2nc3ccccc3nc2s1` (centres undefined), the half-inhibitory concentration (IC50) in the data set on Entamoeba histolytica is 0.68 µM; in data set [1], above 60 µM. Also, the selectivity ratio in data set [2] is above 88.2.

In the data set on Entamoeba histolytica, `NC(=S)N1N=C(c2cccc(Br)c2)CC1c1ccccc1Cl` (centres undefined) returned an IC50 of 1.9 µM.

Consider `NC(=S)N1N=C(c2cccc(Br)c2)CC1c1cccc(Cl)c1Cl` (centres undefined), for which, in the data set with Entamoeba histolytica, the IC50 turned out to be 0.56 µM.

In the case of `Cc1cc(C)c(/C=C/C(=O)c2cccc(Br)c2)c(C)c1`, it took 1.8 µM to reach half-maximal inhibition in the data set on Entamoeba histolytica (IC50).

As for `NC(=S)N1N=C(c2cccc(Br)c2)CC1c1ccccc1` (centres undefined), in the data set with Entamoeba histolytica, the IC50 turned out to be 0.19 µM.

Turning to `CC(C)c1ccccc1C1CC(c2cccc(Br)c2)=NN1c1nc2nc3ccccc3nc2s1` (centres undefined), the figures for the IC50 (in the data set on Entamoeba histolytica; in data set [1]) were 1.87 µM and above 60 µM, respectively. Also, the selectivity ratio in data set [2] was above 32.1.

Consider `Cc1ncc([N+](=O)[O-])n1CCO` [METRONIDAZOLE], for which, in data set [1], the IC50 was above 100 µM. For the same molecule, the selectivity ratio in data set [2] was above 55.5.

In the case of `CCc1ccccc1C1CC(c2cccc(Br)c2)=NN1c1nc2nc3ccccc3nc2s1` (centres undefined), the IC50 in the data set with Entamoeba histolytica was 2.49 µM; in data set [1], above 60 µM. Further, in data set [2], the selectivity ratio was above 24.1.

Regarding `O=C(/C=C/c1ccc(Cl)cc1Cl)c1cccc(Br)c1`, in the data set with Entamoeba histolytica, 1.11 µM corresponded to half-maximal inhibition (IC50).

As for `O=C(/C=C/c1ccccc1Cl)c1cccc(Br)c1`, the IC50 with Entamoeba histolytica was found to be 2.23 µM.

Turning to `Cc1ccc(C2CC(c3cccc(Br)c3)=NN2c2nc3nc4ccccc4nc3s2)cc1` (centres undefined), the IC50 in the data set on Entamoeba histolytica was 0.1 µM; in data set [1] it was above 60 µM. In addition, the selectivity ratio in data set [2] is above 600.

Consider `Brc1cccc(C2=NN(c3nc4nc5ccccc5nc4s3)C(c3c[nH]c4ccccc34)C2)c1` (centres undefined), for which the IC50 in the data set with Entamoeba histolytica is 0.08 µM; in data set [1], above 60 µM. Moreover, in data set [2], the selectivity ratio was above 750.

Regarding `Brc1cccc(C2=NN(c3nc4nc5ccccc5nc4s3)C(c3ccccc3)C2)c1` (centres undefined), the values for the IC50 (with Entamoeba histolytica; in data set [1]) were 0.14 µM and above 60 µM, respectively. The selectivity ratio in data set [2] was above 428.

As for `Clc1cccc(C2CC(c3cccc(Br)c3)=NN2c2nc3nc4ccccc4nc3s2)c1Cl` (centres undefined), the IC50 with Entamoeba histolytica is 0.7 µM; in data set [1], above 60 µM. Also, the selectivity ratio in data set [2] is above 85.7.

In turn, `CCc1ccccc1C1CC(c2cccc(Br)c2)=NN1C(N)=S` (centres undefined) had an IC50 in the data set with Entamoeba histolytica of 2.61 µM.

Broadly, the IC50 is the concentration that inhibits the measured activity by half. High values mean weaker potency, low ones greater potency.
